Screens from PubChem.
Furin inhibitor: inhibitors of human furin. P09958. purified furin, fluorogenic substrate cleavage. inhibition, % at 20 µM or 30 µM. 220,000 compounds, 0.061% hits. AID 463115; in the data active = inhibition above about 25%
RBBP9 inhibitor: blocks human serine hydrolase RBBP9; inhibition, % at 7.94 µM; recombinant RBBP9, FP-Rh probe fluorescence polarization; 220,000 compounds, 0.2% hits; O75884;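 active = inhibition above the campaign mean of all tested compounds plus 3 SD, cut at about 14% in these data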;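 note: plate controls were DMSO wells with RBBP9 for no effect and wells lacking RBBP9 protein for full effect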
Target sequence (O75884 whole entry, looked up): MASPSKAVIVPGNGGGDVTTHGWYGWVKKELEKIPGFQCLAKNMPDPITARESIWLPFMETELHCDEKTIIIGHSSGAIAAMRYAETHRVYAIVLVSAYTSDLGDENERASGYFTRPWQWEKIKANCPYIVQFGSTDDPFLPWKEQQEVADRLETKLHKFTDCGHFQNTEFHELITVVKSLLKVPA
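Measured by – fluorescence polarization · Test system – RBBP9 protein · Input – 2.5 µM RBBP9 dispensing solution, before mixing · Measure – percent inhibition from mP, scaled between DMSO and no-protein wells · Benchmarks – DMSO-treated enzyme wells and wells lacking RBBP9 · Times – preincubation 30 min plus labeling 45 min at 25 °C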
Calpain2 inh: inhibitors of pig calpain II. purified calpain II, fluorogenic peptide substrate, 30 min. inhibition, % at 16 µM. 220,000 compounds, 0.37% hits. AID 1236;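 active = inhibition above about 50%, limit read from the data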
p47phox inh: p47phox (human) inhibition | P14598 | AID 1274 | 220,000 compounds, 0.53% hits | inhibition, % at 24.7 µM | p47phox/p22phox peptide binding, fluorescence polarization, 2 h;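 active = inhibition above about 30%, limit read from the data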;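 note: 0% = p47phox with labelled peptide and 100% = labelled peptide alone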
Target sequence (P14598 whole entry, looked up): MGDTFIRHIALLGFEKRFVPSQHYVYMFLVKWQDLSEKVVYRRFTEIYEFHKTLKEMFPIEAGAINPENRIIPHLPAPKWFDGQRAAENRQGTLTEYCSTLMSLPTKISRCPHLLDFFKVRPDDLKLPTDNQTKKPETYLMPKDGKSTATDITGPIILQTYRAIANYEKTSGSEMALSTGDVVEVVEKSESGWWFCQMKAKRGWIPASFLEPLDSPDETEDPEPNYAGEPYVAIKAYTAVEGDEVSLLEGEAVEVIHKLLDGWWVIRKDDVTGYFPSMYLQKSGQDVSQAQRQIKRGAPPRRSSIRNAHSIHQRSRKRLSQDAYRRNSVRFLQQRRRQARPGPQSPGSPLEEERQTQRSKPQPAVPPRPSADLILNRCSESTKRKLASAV
RBBP9 confirm: human RBBP9 inhibition, confirmation; shares compounds with RBBP9 inhibitor; recombinant RBBP9, FP-Rh probe fluorescence polarization; inhibition, % at 7.94 µM; 410 compounds, 36% hits;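 active = inhibition above the hit cutoff derived for the primary screen, cut at about 15% in these data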;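 note: 0% = RBBP9 with DMSO and 100% = wells lacking RBBP9 protein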
Numbers without * were called inactive; x = not tested or not shown. In the library only some 1.1% were active in any assay of this set; here they are far more common.

SMILES | Furin inhibitor | RBBP9 inhibitor | Calpain2 inh | p47phox inh | others
O=C(COC(=O)c1cccc(O)c1)Nc1ccc(Cl)cc1C(=O)c1ccccc1 | -13.4 | -15.2 | 52.6* | 2.4
C=CCn1c(O)c(/C=N/NC(=O)c2ccncc2)c(=O)[nH]c1=O | 36.4* | -11.9 | 0.7 | -5.6
CC(=O)c1c(C)n(Cc2ccccc2Cl)c2ccc(O)cc12 | -12.8 | -6.0 | -4.5 | 115.3*
CCCCN1CCC(O)(c2ccccc2)C(C(=O)c2ccccc2)C1 (stereo not given) | 34.1* | -2.4 | -23.2 | -7.6
O=c1[nH]c(=O)n(Cc2ccco2)c(O)c1C=NC1CCN(Cc2ccccc2)CC1 | -19.5 | -8.1 | -5.9 | -2.6
C1CCC2S[C@H]3CCCCC3NC2C1 (stereo not given in full) | -18.3 | -4.5 | -13.5 | -18.6
CCCC(=O)Nc1ccc(N2CCN(CC)CC2)c(Cl)c1 | -18.6 | -4.3 | -21.8 | 4.0
CN(C)c1ccc(/C=C2\C(=O)NC(=O)N(Cc3ccc(F)cc3)C2=O)cc1 | -16.0 | -9.6 | -12.1 | 96.6*
CCOP(=O)(OCC)C(NC(=O)c1cccc([N+](=O)[O-])c1)C(Cl)(Cl)Cl (stereo not given) | -25.1 | -6.4 | -3.1 | -10.8
CCCCC/C=C\C/C=C\C/C=C\C/C=C\CCCC(=O)Nc1ccc(O)cc1 | x | 0.7 | 63.2* | -8.4
CN(C)C(=O)O/N=C(\N)COc1ccc(C(C)(C)C)cc1 | -7.5 | -5.4 | -2.8 | -5.5
c1ccc(-c2[nH]c[n+](CC3CO3)c2-c2ccccc2)cc1 (stereo not given) | -18.4 | -4.2 | -147.0 | 30.6*
CN1/C(=C\C=Nc2ccccc2)C(C)(C)c2ccccc21 | -7.1 | -8.6 | 5.7 | -144.9
CCOc1ccc(C2CC(c3c(O)n(C)c(=O)n(C)c3=O)=NN2)cc1 (stereo not given) | -8.2 | -9.9 | -22.7 | 61.5*
CC(C)OP(=O)(OC(C)C)C(NCc1ccccc1)c1ccccc1 (stereo not given) | -15.7 | 2.3 | 11.9 | -0.9
CCOc1ccccc1OCC(=O)Nc1ccc(Cl)cc1C(=O)c1ccccc1 | -18.4 | -8.3 | 32.8 | 7.7
C=C1[C@@H](C)[C@H]2[C@H](Cc3ccccc3)NC(=O)[C@]23OC(=O)/C=C/[C@H](O)CCC[C@@H](C)C/C=C/[C@H]3[C@@H]1O | x | 4.8 | -5.4 | 30.5*
O=C1/C(=C\c2ccc(Cl)c(Cl)c2)N2CCC1CC2 | -7.0 | 1.0 | -1.2 | -13.2
O=c1[nH]c(=S)n(-c2ccc(Cl)cc2)c(O)c1/C=N/N1CCOCC1 | -8.7 | -4.4 | 8.1 | -11.6
CCOC(=O)c1c(C)n(Cc2ccco2)c2c1cc(O)c1ccccc12 | -16.3 | -6.0 | -37.5 | -10.2
CN(C)c1ccc(/C=C/[N+](=O)[O-])cc1 | -6.4 | 1.0 | -4.6 | 43.0*
Cc1cc(OCCN2CC2)c2ccccc2n1 | -19.5 | -8.0 | 7.5 | -2.4
O=C(c1ccccc1)c1cn(CC(=O)N2CCCc3ccccc32)c2ccccc12 | -13.0 | -11.7 | 56.2* | -13.6
C[C@H]1CC[C@H]2NCCN[C@H]2C1 | -13.1 | 3.5 | 13.8 | -0.4
CCC(C)N1C(=O)/C(=C\c2ccc(N3CCCCCC3)cc2)C(=O)NC1=S (stereo not given) | 1.0 | -7.0 | 5.8 | 56.5*
SMILES | Furin inhibitor | RBBP9 inhibitor | Calpain2 inh | p47phox inh | others
O=C(N/N=C/c1c(O)n(Cc2ccccc2)c(=O)[nH]c1=O)c1ccncc1 | 2.6 | -11.8 | -25.2 | -10.2
c1ccc2c(c1)Sc1ccccc1N2CC1CN2CCC1CC2 (stereo not given) | -21.7 | 2.4 | -7.5 | 1.7
CCC(C)N1C(=O)/C(=C\c2cc3c4c(c2)CCCN4CCC3)C(=O)NC1=S (stereo not given) | -20.7 | -1.3 | 3.6 | 62.7*
C[N+]1=C(/C=C/Nc2ccccc2)C(C)(C)c2ccccc21 | -3.8 | -14.8 | -0.3 | -162.3
CN1C2c3ccccc3C3C4c5ccccc5C(C31)C(C2[N+](=O)[O-])N4C (stereo not given) | -16.1 | -0.5 | 11.1 | 91.8*
CC1CCCN(CC(=O)N2CCCc3ccccc32)C1 (stereo not given) | -21.3 | -8.6 | 24.2 | -4.0
C=CCN1C(=O)/C(=C/c2ccc3c(c2)CCCN3CCC)C(=O)NC1=S | -16.8 | -6.9 | -19.0 | 42.9*
CN1C(=O)/C(=C\c2ccc(N3CCCCCC3)cc2)C(=O)NC1=S | -15.1 | -6.0 | 2.0 | 14.5
Cc1nnc(SCc2nc3ccccc3c(=O)n2-c2ccccc2Cl)n1N | 26.4* | -2.1 | -30.8 | 1.4
CN1/C(=C\C=C\C2=[N+](C)c3ccc4ccccc4c3C2(C)C)C(C)(C)c2ccccc21 | -10.6 | 131.6* | 24.3 | -249.1
c1ccc(-c2nc(N3CCOCC3)s[n+]2-c2ccccc2)cc1 | -12.9 | -7.7 | -9.8 | 41.5*
COc1ccc(-n2c(O)c(C(C)=NCc3ccc4c(c3)OCO4)c(=O)[nH]c2=O)cc1 | -20.2 | -9.1 | -4.6 | -9.4
O=S(=O)(c1ccccc1)N1CCCCC1c1cccnc1 (stereo not given) | -5.9 | -7.0 | 6.3 | 43.4*
Cc1cc2ccccc2c(=O)n1CC(=O)NCC(=O)N1CCC2(CC1)OCCO2 | -17.9 | 4.5 | -13.8 | 11.3
O=c1c2ccccc2[se]n1-c1ccccc1 | -12.9 | -83.8 | 18.7 | 84.9*
CCc1ccc(C2=NN(CCC(=O)N3CCC4(CC3)OCCO4)C(=O)CC2)cc1 | -0.2 | -1.4 | 11.6 | 4.4
CCCCCCCCCOc1ccc2[nH]cc(CCN)c2c1 | x | 0.9 | 38.2 | 92.0*
CN1/C(=C\C=C2C(=O)NC(=O)NC2=O)C(C)(C)c2ccccc21 | 27.9* | -5.6 | 21.4 | -8.0
N#CC12CNCC1CN=N2 (stereo not given) | -13.6 | -10.9 | 3.5 | -13.6
O=c1c2ccccc2[nH]c(=S)n1-c1ccc2c(c1)OCCO2 | -17.4 | -12.9 | -14.3 | -10.5
CN(C)/C=C/C(=O)C(Cl)(Cl)Cl | -9.5 | 1.9 | 10.9 | -10.8
O=c1[nH]c(O)c(/C=C2/C=CC(c3cc(Cl)ccc3Cl)=N2)c(=O)[nH]1 | 0.2 | -7.4 | -35.4 | 50.0*
N#CC[N+]1(CCCNP2(=O)C=C(c3ccccc3)OC(c3ccccc3)=C2)CCOCC1 | -19.2 | -6.8 | 31.2 | -9.7
O=C(C1CC(=O)N(C2CCCCCCC2)C1)N1CCC2(CC1)OCCO2 (stereo not given) | -6.8 | 2.3 | -19.7 | 34.5*
OC(CNC1CCCCC1)C(F)(F)F (stereo not given) | -20.6 | -0.2 | 1.3 | -7.7
SMILES | Furin inhibitor | RBBP9 inhibitor | Calpain2 inh | p47phox inh | others
CCC1CN(C)CCC1(OC(C)=O)c1ccccc1 (stereo not given) | -18.3 | -0.3 | -14.0 | -9.8
Cc1ccc(-n2c(O)c(/C=N/Nc3ccccc3)c(=O)[nH]c2=O)cc1C | -0.4 | -6.3 | 1.0 | 39.8*
CN1CCN2c3ccc(N)cc3CC3(C(=O)NC(=O)NC3=O)C2C1 (stereo not given) | -7.9 | 20.5* | -0.1 | 28.7 | RBBP9 confirm=64.9*
Cc1ccc2c(c1)=NC(=O)/C(=C/c1c(O)[nH]c(=O)[nH]c1=O)C=2 | -23.1 | -5.2 | -24.2 | -13.4
COC(=O)C1C=C2c3cccc4[nH]cc(c34)CC2N(C)C1 (stereo not given) | -9.8 | 21.3* | -48.9 | -1.1
CCN(CC)c1ccc(/C=N/c2sc3c(c2C#N)C2CCN3CC2)c(O)c1 | -5.2 | -4.9 | -1.0 | 73.8*
